# Screening results from PubChem.
# Rows were chosen to be rich in hits. Some 5.9% of all compounds tested hit in one or more screens of this group.
# Pf Dd2 inh: inhibitors of Plasmodium falciparum Dd2 growth; 94,000 tested, 2.3% active; activity change, % at 10 µM; P. falciparum Dd2 growth, SYBR Green, 72 h; hits give low values; AID 1159554; in the data active = activity change below about -80%; inconclusive = no clear call, values can overlap the other calls
# T cruzi growth-1: inhibitors of T. cruzi proliferation | T. cruzi beta-gal in NIH3T3, GalScreen luminescence, 90 h | 77,000 tested, 5.9% active | inhibition, % at 8.34 µM;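 active = mean inhibition above about 93%, with at least 55% of replicates each passing it, limit read from the data, passing the limit was not always enough; inconclusive = only one of those two conditions holds; inactive = neither condition holds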
# IDH1 mut inh: IDH1 R132H (human) inhibition; 70,000 tested, 0.18% active; inhibition, % at 10 µM; IDH1 R132H reductase, diaphorase/resazurin fluorescence, 60 min; AID 624101; O75874; in the data active = inhibition above about 34%; inconclusive = no clear call, values can overlap the other calls; inactive = below about 11%;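 note: 0% = DMSO and 100% = no enzyme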
# GASC1 inh: KDM4C (human) demethylase inhibition; GST-KDM4C 2-372, H3K9me3 peptide, LANCE TR-FRET; AID 720574; 96,000 tested, 0.15% active; inhibition, % at 12.5 µM;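 active = mean replicate inhibition above about 25%, with at least 55% of replicates also reaching it, limit read from the data, passing the limit was not always enough; inconclusive = only one of those two conditions met; inactive = neither condition met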
# Target sequence (Q9H3R0 2-372 limits assumed): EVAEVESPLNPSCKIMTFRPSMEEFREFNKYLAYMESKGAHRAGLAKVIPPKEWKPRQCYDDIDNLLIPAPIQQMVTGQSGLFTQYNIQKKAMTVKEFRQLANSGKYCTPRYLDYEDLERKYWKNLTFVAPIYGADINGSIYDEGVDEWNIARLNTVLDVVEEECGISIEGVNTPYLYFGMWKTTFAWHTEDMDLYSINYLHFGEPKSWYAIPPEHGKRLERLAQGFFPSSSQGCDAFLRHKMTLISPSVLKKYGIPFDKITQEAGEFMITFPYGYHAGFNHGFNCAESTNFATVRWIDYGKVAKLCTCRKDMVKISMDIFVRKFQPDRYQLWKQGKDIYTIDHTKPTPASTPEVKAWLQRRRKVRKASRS
#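 Assay system: GST-GASC-1 enzyme fragment 2-372 | Amount: 10 nM enzyme | Medium: HEPES buffer, pH 7.5, plus ascorbate | Reagent: H3K9me3 peptide substrate, Fe(II), 2-oxoglutarate | Doses: Single-point compound screen | Incubation: 30 min demethylation and 1 h detection at room temperature | Measured by: LANCE TR-FRET, excitation 340 nm, emissions 618 and 671 nm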
# T cruzi growth-2: inhibitors of T. cruzi proliferation | shares compounds with T cruzi growth-1 | T. cruzi beta-gal in NIH3T3, GalScreen luminescence, 90 h | inhibition, % at 8.35 µM | 5,600 tested, 72% active | AID 651739;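 active = mean replicate inhibition above about 95% and at least 55% of replicates individually reaching it, limit read from the data; inconclusive = only one of the two criteria is met; inactive = neither criterion is met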
# T cruzi growth-3: inhibitors of T. cruzi proliferation; T. cruzi beta-gal in NIH3T3, GalScreen luminescence, 90 h; 5,600 tested, 21% active; AID 651740; shares compounds with T cruzi growth-1; inhibition, % at 2.09 µM;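 active = mean inhibition above about 95%, with at least 55% of replicates also reaching it, limit read from the data; inconclusive = meets just one of the two conditions; inactive = meets neither condition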;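 note: plate controls were neutral control median for no effect and positive control median for full effect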
# NIH3T3 tox: NIH/3T3 (mouse) viability loss; shares compounds with T cruzi growth-1; NIH/3T3 viability, CellTiter-Glo ATP luminescence, 90 h; cytotoxicity (signal decrease), % at 8.35 µM; 5,600 tested, 14% active; AID 651742;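 active = mean signal decrease across replicates above about 35% based on untreated-well scatter, with enough replicates individually passing, limit read from the data; inconclusive = no rule stated though some were filed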;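 note: 0% = median of neutral control wells and 100% = median of positive control wells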
# NIH3T3 tox 2: NIH/3T3 (mouse) viability loss; inhibition, % at 24.9 µM; shares compounds with T cruzi growth-1; 5,600 tested, 56% active; NIH/3T3 viability, CellTiter-Glo ATP luminescence, 90 h;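 active = mean loss of cell viability signal at or above a set limit, and enough replicates individually reaching it; inconclusive = meets only the mean limit or only the replicate share; inactive = meets neither condition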;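 note: 0% = median of neutral control wells and 100% = median of positive control wells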
# * hit, by the source's call; ? = inconclusive; nt = no result shown.
SMILES,Pf Dd2 inh,T cruzi growth-1,IDH1 mut inh,GASC1 inh,T cruzi growth-2,T cruzi growth-3,NIH3T3 tox,NIH3T3 tox 2
CN1c2ccc(-c3ccccc3F)cc2[C@H]2[C@H](CCN2C(=O)c2cccc(F)c2)[C@H]1CO,11,?,nt,0,107*,81,12,103*
Cc1cccc(-c2ccc([C@@H]3[C@H]4CN(CCC(F)(F)F)CCCCN4[C@H]3CO)cc2)c1,-12,99*,nt,-2,103*,85,41*,105*
C[C@H](CO)N1C[C@H](C)[C@@H](CN(C)C(=O)c2cccc(F)c2)Oc2cc(C#CC3CCCC3)ccc2S1(=O)=O,-71,122*,0,0,102*,113*,13,105*
C/C=C/c1ccc2c(c1)O[C@@H](CN(C)S(=O)(=O)c1ccccc1OC)[C@@H](C)CN([C@@H](C)CO)S2(=O)=O,-47,67,-2,-1,nt,nt,nt,nt
O=C(CC1CC1)Nc1ccc2c(c1)[C@@H]1C[C@@H](CC(=O)N3CCCCC3)O[C@@H](CO)[C@@H]1O2,9,104*,0,0,0,21,9,11
C[C@@H]1CN([C@@H](C)CO)C(=O)c2cc(NC(=O)Nc3ccc(C(F)(F)F)cc3)ccc2O[C@@H](C)CCCCO[C@H]1CN(C)S(=O)(=O)c1ccccc1,-49,109*,nt,0,103*,114*,14,16
C[C@H](CO)N1C[C@H](C)[C@@H](CN(C)C(=O)C2CCC2)Oc2cc(C#CC3CC3)ccc2S1(=O)=O,-35,76,-2,-2,nt,nt,nt,nt
CN1CCCCN2[C@@H](CO)[C@@H](c3ccc(/C=C/c4ccccc4)cc3)[C@@H]2C1,-6,82,nt,-2,nt,nt,nt,nt
COc1ccc(CN(C)C[C@@H]2OCCCC[C@@H](C)Oc3ccc(NC(=O)NC4CCCCC4)cc3C(=O)N([C@@H](C)CO)C[C@@H]2C)cc1,-41,-100,nt,0,nt,nt,nt,nt
C[C@H](CO)N1C[C@H](C)[C@@H](CN(C)Cc2ccc(Cl)c(Cl)c2)Oc2c(NC(=O)c3nc4ccccc4s3)cccc2C1=O,-39,102*,-2,1,99*,87,-8,3
CCC(=O)N1CC[C@@H]2[C@@H](CO)Nc3ccc(-c4ccc(C(=O)N(C)C)cc4)cc3[C@@H]21,-12,103*,nt,0,104*,47,-40,-16
Cc1ccc(S(=O)(=O)N(C)C[C@H]2Oc3cc(C#Cc4ccncc4)ccc3S(=O)(=O)N([C@H](C)CO)C[C@H]2C)cc1,-77,78,1,-16,nt,nt,nt,nt
COCC(=O)Nc1ccc2c(c1)C(=O)N(C)C[C@@H](OC)[C@@H](C)CN(Cc1cncnc1)[C@@H](C)CO2,18,-24,0,-1,nt,nt,nt,nt
O=C(C[C@H]1CC[C@@H]2[C@H](COC[C@@H](O)CN2C(=O)c2cccnc2)O1)NCc1ccc(Cl)cc1,31,-22,nt,-1,nt,nt,nt,nt
O=C(C[C@@H]1CC[C@@H]2[C@H](COC[C@@H](O)CN2S(=O)(=O)c2cccc(F)c2)O1)NCCCN1CCOCC1,6,-8,nt,1,nt,nt,nt,nt
C[C@@H]1CCCCO[C@@H](CN(C)S(=O)(=O)c2cccs2)[C@@H](C)CN([C@H](C)CO)C(=O)c2cc(NS(=O)(=O)c3ccc(Cl)cc3)ccc2O1,-26,?,1,0,106*,72,0,38*
N[C@H]1CC[C@H](CCn2cc(C3CCCCC3)nn2)O[C@@H]1CO,-14,-43,0,-1,nt,nt,nt,nt
CCCNC(=O)[C@H]1[C@H](CO)[C@H]2Cn3c(ccc(-c4cccc(OC)c4)c3=O)[C@@H]1N2CCC,0,79,nt,-1,nt,nt,nt,nt
C[C@@H]1CN([C@H](C)CO)C(=O)c2cc(NC(=O)CCC(F)(F)F)ccc2O[C@@H](C)CCCCO[C@H]1CN(C)C(=O)Nc1ccc(F)cc1,-55,-46,1,1,nt,nt,nt,nt
